Measurements published in PubChem BioAssay AID504524 (Sanford-Burnham Center for Chemical Genomics, 2011).
Calls of active or inactive are those of the source.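 Rule for the calls: active = mean EC50 below 10 µM; inactive = the rest.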

The compounds below were run against Apelin receptor (Homo sapiens) (UniProt P35414) (assay: APJ receptor agonists, beta-arrestin recruitment, SAR follow-up, cell-based, CHO-K1 AGTRL-1, PathHunter luminescence, set 5 (AID 504524)). Conditions: CHO-K1 AGTRL-1 PathHunter beta-arrestin.
Method in brief: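 Assay system: CHO-K1 cells, APJ and β-arrestin complementation reporter; incubation: overnight seeding, 90 min exposure at 25 °C, 60 min detection; dosing: compounds tested as a dose-response series; signal: β-Gal complementation luminescence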

Apelin receptor (Homo sapiens), sequence (P35414 whole entry, looked up): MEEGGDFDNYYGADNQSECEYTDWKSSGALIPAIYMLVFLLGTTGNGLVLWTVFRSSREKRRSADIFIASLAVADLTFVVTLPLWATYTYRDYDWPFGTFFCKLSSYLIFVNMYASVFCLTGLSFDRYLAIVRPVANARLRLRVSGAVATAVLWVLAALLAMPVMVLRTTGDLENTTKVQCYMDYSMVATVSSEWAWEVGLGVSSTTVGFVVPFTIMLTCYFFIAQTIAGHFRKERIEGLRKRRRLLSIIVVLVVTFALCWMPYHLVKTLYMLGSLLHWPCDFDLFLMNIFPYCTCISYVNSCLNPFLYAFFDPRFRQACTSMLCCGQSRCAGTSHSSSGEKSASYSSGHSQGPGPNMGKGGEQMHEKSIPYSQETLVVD

Compound	EC50
O=C1C=CC(=NOS(=O)(=O)c2ccccc2)C=C1c1ccccc1	> 79 µM (inactive)
CC1=CC(=O)C(C(C)(C)C)=C/C1=N\OS(=O)(=O)C1CCCCC1	inactive
COc1cccc(S(=O)(=O)O/N=C2\C=C(C(C)C)C(=O)C=C2C)c1	5.23 µM
CC1=CC(=O)C(C(C)(C)C)=C/C1=N\OS(=O)(=O)c1cccc(Cl)c1	7.8 µM
CC1=CC(=O)C(C2CCCCC2)=C/C1=N\OS(=O)(=O)c1c(Cl)cccc1Cl	3.59 µM
CC1=CC(=O)C(C2CCCCC2)=C/C1=N/OS(=O)(=O)c1cccc(Br)c1	6.03 µM
CC1=CC(=O)C(C2CCCCC2)=C/C1=N\OS(=O)(=O)c1cccc(Cl)c1	2.61 µM
CC1=CC(=O)C(C(C)C)=C/C1=N/OS(=O)(=O)c1cccc(C#N)c1	1.96 µM
CC1=CC(=O)C(C(C)(C)C)=C/C1=N/OS(=O)(=O)c1cccc(C#N)c1	3.21 µM
CC1=CC(=O)C(C(C)C)=C/C1=N\OS(=O)(=O)c1c(Cl)cccc1Cl	3.53 µM
Cc1cc(N=O)c(C(C)C)cc1O	> 79 µM (inactive)
CC1=CC(=O)C(C2CCCCC2)=C/C1=N/OS(=O)(=O)c1cccc(C)c1	5.49 µM
CC1=CC(=O)C(C(C)(C)C)=C/C1=N/OS(=O)(=O)c1cccc(C)c1	9.59 µM
CC1=CC(=O)C(C2CCCCC2)=C/C1=N\OS(=O)(=O)c1ccccc1Cl	6.5 µM
CC1=CC(=O)C(C2CCCCC2)=C/C1=N\OS(=O)(=O)c1cn(C)cn1	6.36 µM
CC1=CC(=O)C(C(C)C)=C/C1=N\OS(=O)(=O)c1cccc(Cl)c1	3.17 µM

Compound	EC50
CC1=CC(=O)C(C(C)C)=C/C1=N\OS(=O)(=O)C1CCCCC1	inactive
N#Cc1ccc(S(=O)(=O)ON=C2C=CC(=O)C(c3ccccc3)=C2)cc1	> 79 µM (inactive)
CC1=CC(=O)C(C(C)(C)C)=C/C1=N/OS(=O)(=O)c1cccc(Br)c1	inactive
Cc1cc(O)c(C(C)(C)C)cc1N=O	> 79 µM (inactive)
CC1=CC(=O)C(C(C)C)=C/C1=N\OS(=O)(=O)c1cn(C)cn1	inactive
CC1=CC(=O)C(C(C)(C)C)=C/C1=N\OS(=O)(=O)c1cn(C)cn1	10 µM
CC1=CC(=O)C(C(C)C)=C/C1=N/OS(=O)(=O)c1cccc(C)c1	5.68 µM
CC1=CC(=O)C(C(C)C)=C/C1=N\OS(=O)(=O)c1ccccc1Cl	1.94 µM
CC1=CC(=O)C(C(C)C)=C/C1=N/OS(=O)(=O)c1cccc(Br)c1	3.16 µM
CC(C)C1=CC(=NOS(=O)(=O)c2ccccc2)C=CC1=O	4.96 µM
CC1=CC(=O)C(C(C)(C)C)=C/C1=N\OS(=O)(=O)c1c(Cl)cccc1Cl	7.9 µM
CC1=CC(=O)C(C(C)(C)C)=C/C1=N\OS(=O)(=O)c1ccccc1Cl	8.69 µM
COc1cccc(S(=O)(=O)O/N=C2\C=C(C(C)(C)C)C(=O)C=C2C)c1	7.96 µM
COc1cccc(S(=O)(=O)O/N=C2\C=C(C3CCCCC3)C(=O)C=C2C)c1	5.53 µM
CC1=CC(=O)C(C2CCCCC2)=C/C1=N/OS(=O)(=O)c1cccc(C#N)c1	5.13 µM
